Legend:
[1] = target: T1, Adenosine receptor A1 (Homo sapiens) (UniProt P30542); assay: Displacement of [3H]DPCPX from human adenosine A1 receptor expressed in CHO cell membranes at 1 uM incubated for 60 mins by scintillation counting method; details: Cell membrane
T1 sequence (whole entry): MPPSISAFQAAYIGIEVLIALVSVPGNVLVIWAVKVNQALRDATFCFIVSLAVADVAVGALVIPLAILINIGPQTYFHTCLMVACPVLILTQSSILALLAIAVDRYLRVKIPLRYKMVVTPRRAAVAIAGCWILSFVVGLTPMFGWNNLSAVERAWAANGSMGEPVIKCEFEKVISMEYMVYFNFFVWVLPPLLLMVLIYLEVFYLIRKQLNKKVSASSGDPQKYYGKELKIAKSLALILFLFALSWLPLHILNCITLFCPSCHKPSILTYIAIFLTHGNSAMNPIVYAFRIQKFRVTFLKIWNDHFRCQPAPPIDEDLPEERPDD

Adenosine receptor A2b = target: T2, Adenosine receptor A2b (Homo sapiens, UniProt P29275); assay: Displacement of [3H]DPCPX from human adenosine A2B receptor expressed in HEK293 cell membranes incubated for 30 mins by scintillation counting method; set-up: species or system Cell membrane
T2 sequence (P29275 whole entry): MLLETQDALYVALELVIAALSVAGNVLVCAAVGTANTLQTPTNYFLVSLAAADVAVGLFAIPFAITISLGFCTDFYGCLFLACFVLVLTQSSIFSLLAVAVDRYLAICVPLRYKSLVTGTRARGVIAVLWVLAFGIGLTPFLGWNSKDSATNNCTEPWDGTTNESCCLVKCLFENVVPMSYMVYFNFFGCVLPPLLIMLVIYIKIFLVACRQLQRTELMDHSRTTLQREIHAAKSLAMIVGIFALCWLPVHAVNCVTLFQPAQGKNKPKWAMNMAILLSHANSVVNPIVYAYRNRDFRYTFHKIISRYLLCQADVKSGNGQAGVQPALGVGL

[2] = target: T3, Adenosine receptor A3 (Homo sapiens) (UniProt P0DMS8); assay: Displacement of [3H]NECA from adenosine A3 receptor expressed in human HeLa cell membranes at 1 uM incubated for 180 mins by scintillation counting method; details: Cell membrane
T3 sequence (whole entry): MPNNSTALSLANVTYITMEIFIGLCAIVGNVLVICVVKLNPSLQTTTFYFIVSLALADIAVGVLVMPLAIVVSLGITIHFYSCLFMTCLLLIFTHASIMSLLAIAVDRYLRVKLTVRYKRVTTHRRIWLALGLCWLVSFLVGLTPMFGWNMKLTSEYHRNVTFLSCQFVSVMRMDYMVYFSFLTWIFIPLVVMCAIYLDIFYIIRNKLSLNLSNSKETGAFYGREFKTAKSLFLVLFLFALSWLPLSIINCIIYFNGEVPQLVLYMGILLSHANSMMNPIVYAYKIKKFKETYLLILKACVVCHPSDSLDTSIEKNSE
Method in brief: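 hA3AR in HeLa membranes (3 pmol/mg protein) with 10 nM [3H]NECA (KD 8.7 nM); nonspecific binding with 100 μM R-PIA; incubated 180 min at 25 °C, washed, filtered, radioactivity counted.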

[3] = target: Adenosine receptor A2a (Homo sapiens) (UniProt P29274); assay: Displacement of [3H]ZM2421385 from adenosine A2A receptor expressed in human HeLa cell membranes at 1 uM incubated for 30 mins by scintillation counting method; details: Cell membrane
Chain of Adenosine receptor A2a (Homo sapiens) (P29274 whole entry): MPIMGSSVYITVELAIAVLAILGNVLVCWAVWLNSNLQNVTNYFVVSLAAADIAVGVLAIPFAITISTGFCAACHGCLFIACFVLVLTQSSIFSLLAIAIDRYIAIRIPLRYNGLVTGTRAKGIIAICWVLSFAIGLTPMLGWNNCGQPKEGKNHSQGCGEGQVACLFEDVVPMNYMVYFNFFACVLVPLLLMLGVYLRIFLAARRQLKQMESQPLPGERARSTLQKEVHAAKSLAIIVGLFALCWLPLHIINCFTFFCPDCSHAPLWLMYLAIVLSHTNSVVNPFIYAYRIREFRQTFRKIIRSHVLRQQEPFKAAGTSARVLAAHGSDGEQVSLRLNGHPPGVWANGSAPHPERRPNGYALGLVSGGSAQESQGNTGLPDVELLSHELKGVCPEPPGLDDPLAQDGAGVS

[4] = target: T4, Adenosine receptor A2b (Homo sapiens) (UniProt P29275); assay: Displacement of [3H]DPCPX from human adenosine A2B receptor expressed in HEK293 cell membranes at 1 uM incubated for 30 mins by scintillation counting method; details: Cell membrane
T4 sequence (whole entry): T2 sequence (P29275 whole entry)

Compound | inhibition [1] [%] | Ki (Adenosine receptor A2b) [nM] | inhibition [2] [%] | inhibition [3] [%] | inhibition [4] [%]
CCOC(=O)C1=C(C)NC(=O)N[C@@H]1c1ccsc1 | 10 | 11.1 | 6 | 9 | 
CC1=C(C(=O)OC(C)C)[C@@H](c2ccco2)NC(=S)N1 | 8 | 6.3 | 1 | 13 | 
CCOC(=O)C1=C(C)N=C(S)NC1c1cccs1 (racemic) |  | 3250 |  |  | 
CC1=C(C(=O)OCc2ccccc2)C(c2cccs2)NC(=O)N1 (racemic) | 45 | 1920 | 8 | 30 | 
CC1=C(C(=O)CC(C)C)C(c2ccoc2)NC(=O)N1 (racemic) | 23 | 1010 | 18 | 20 | 
CCC(C)OC(=O)C1=C(C)NC(=O)NC1c1ccco1 (racemic) | 6 | 84.3 | 3 | 1 | 
CC1=C(C(=O)OC2CCC2)C(c2cccs2)NC(=O)N1 (racemic) | 24 | 1090 | 2 | 26 | 
CC1=C(c2ncc(C)o2)C(c2ccoc2)NC(=O)N1 (racemic) | 21 | 801 | 1 | 14 | 
CC1=C(C(=O)OCC(C)C)C(c2ccco2)NC(=O)N1 (racemic) | 27 | 199 | 13 | 36 | 
CC1=C(C(=O)OCC2CC2)C(c2ccco2)NC(=O)N1 (racemic) | 29 | 138 | 1 | 36 | 
CCCOC(=O)C1=C(C)NC(=O)NC1c1ccsc1 (racemic) | 44 | 201 | 6 | 48 | 
CCCOC(=O)C1=C(C)NC(=O)NC1c1ccoc1 (racemic) | 50 | 1190 | 11 | 45 | 
CC1=C(C(=O)CC(C)C)C(c2ccco2)NC(=O)N1 (racemic) | 16 | 240 | 31 | 6 | 
CC1=C(C(=O)OCC(C)C)C(c2cccs2)NC(=O)N1 (racemic) | 25 | 2130 | 11 | 12 | 
CC1=C(C(=O)SC(C)C)C(c2ccoc2)NC(=O)N1 (racemic) | 9 | 637 | 3 | 2 | 
CC1=C(C(=O)OC2CCCC2)C(c2ccoc2)NC(=O)N1 (racemic) | 6 | 1010 | 1 | 1 | 
CC1=C(C(=O)OCC2CCC2)C(c2ccco2)NC(=O)N1 (racemic) | 42 | 561 | 1 | 22 | 
CC1=C(C(=O)OCC2CCC2)C(c2cccs2)NC(=O)N1 (racemic) | 39 | 2840 | 1 | 22 | 
CC1=C(c2ncc(C)o2)C(c2ccsc2)NC(=O)N1 (racemic) | 34 | 1130 | 2 | 20 | 
CC1=C(C(=O)OC(C)(C)C)C(c2ccoc2)NC(=O)N1 (racemic) | 11 | 4440 | 2 | 9 | 
CC1=C(C(=O)OC2CCCCC2)C(c2cccs2)NC(=O)N1 (racemic) | 7 |  | 1 | 14 | 3
CC1=C(C(=O)OC2CCCCC2)C(c2ccsc2)NC(=O)N1 (racemic) | 8 |  | 1 | 2 | 4
CCC(C)OC(=O)C1=C(C)NC(=O)NC1c1cccs1 (racemic) | 5 |  | 7 | 2 | 7
CCC(C)OC(=O)C1=C(C)NC(=O)NC1c1ccsc1 (racemic) | 5 |  | 7 | 1 | 39
CCC(CC)OC(=O)C1=C(C)NC(=O)NC1c1ccsc1 (racemic) | 22 |  | 6 | 1 | 26

Second part, the compound after the results:

inhibition [1] [%] | Ki (Adenosine receptor A2b) [nM] | inhibition [2] [%] | inhibition [3] [%] | inhibition [4] [%] | Compound
11 | 984 | 1 | 20 |  | COC(=O)C1=C(C)N=C(S)NC1c1ccco1 (racemic)
46 | 4520 | 14 | 30 |  | CC1=C(C(=O)OCc2ccccc2)C(c2ccsc2)NC(=O)N1C (racemic)
56 | 1190 | 21 | 37 |  | CC1=C(C(=O)OCC(C)C)C(c2ccsc2)NC(=O)N1 (racemic)
 | 315 |  |  |  | CC1=C(C(=O)OC(C)C)C(c2ccsc2)NC(=S)N1 (racemic)
36 | 887 | 3 | 26 |  | CC1=C(C(=O)OCc2ccccc2)C(c2ccco2)NC(=O)N1 (racemic)
43 | 1520 | 32 | 30 |  | CCCOC(=O)C1=C(C)NC(=O)NC1c1cccs1 (racemic)
1 | 577 | 14 | 23 |  | CC1=C(C(=O)OC2CCCC2)C(c2ccco2)NC(=O)N1 (racemic)
18 | 1890 | 19 | 15 |  | CC1=C(C(=O)OC(C)(C)C)C(c2ccoc2)NC(=S)N1 (racemic)
13 | 201 | 11 | 1 |  | CCC(C)OC(=O)C1=C(C)NC(=O)NC1c1ccoc1 (racemic)
2 | 1060 | 7 | 2 |  | CC1=C(C(=O)C2CC2)C(c2ccco2)NC(=O)N1 (racemic)
20 | 307 | 1 | 32 |  | CC1=C(C(=O)OC2CCC2)C(c2ccoc2)NC(=O)N1 (racemic)
27 | 905 | 4 | 23 |  | CC1=C(c2ncc(C)o2)C(c2ccco2)NC(=O)N1 (racemic)
40 | 405 | 3 | 41 |  | CC1=C(C(=O)OC2CCC2)C(c2ccsc2)NC(=O)N1 (racemic)
41 | 6650 | 1 | 24 |  | CC1=C(C(=O)OCc2ccccc2)C(c2ccoc2)NC(=O)N1 (racemic)
19 | 95.1 | 1 | 41 |  | CC1=C(C(=O)OC2CCC2)C(c2ccco2)NC(=O)N1 (racemic)
46 | 739 | 2 | 25 |  | CC1=C(C(=O)OCC2CCC2)C(c2ccoc2)NC(=O)N1 (racemic)
23 | 1570 | 1 | 27 |  | CC1=C(C(=O)OCC2CC2)C(c2cccs2)NC(=O)N1 (racemic)
1 | 807 | 1 | 6 |  | CCCC(=O)C1=C(C)NC(=O)NC1c1ccco1 (racemic)
29 | 426 | 3 | 43 |  | CC1=C(C(=O)OCC2CC2)C(c2ccoc2)NC(=O)N1 (racemic)
37 | 1000 | 14 | 19 |  | CC1=C(C(=O)CC(C)C)C(c2ccsc2)NC(=O)N1 (racemic)
9 |  | 1 | 20 | 1 | CC1=C(C(=O)OC2CCCC2)C(c2cccs2)NC(=O)N1 (racemic)

From ChEMBL document CHEMBL4765483 (J Med Chem, 2021)
